High-throughput results: PubChem, Sanford-Burnham Center for Chemical Genomics
SENP7 inh – SENP7 protease inhibition; Q9BQF6; recombinant SENP7, Z-RLRGG-aminoluciferin luminescence, 40 min; inhibition, % at 5 µM; 330,000 tested, 1.5% active; AID 434973;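 active means inhibition above about 50% at the single test dose, limit read from the data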;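 further: plate controls were DMSO with enzyme for no effect and no enzyme buffer wells for full effect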
SENP1 FRET inh – SENP1 (human) catalytic domain inhibition; Q9P0U3; recombinant SENP1 catalytic domain, CyPet-SUMO1-YPet FRET cleavage; inhibition, % at 10 µM; 360,000 tested, 0.21% active;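 active means inhibition at least 30% at 10 µM, raw YFP signal under a set limit, fluorescence ratio 0.5 to 1.5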;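 further: 0% = enzyme with DMSO and 100% = no enzyme wells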
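system = hSENP1 catalytic domain, recombinant | reagent = SFCypet-SUMO1-SFYpet substrate at 25 nM | doses = one dose per compound, 10 µM, 0.5% DMSO | incubation = enzyme reaction for 50 min at room temperature, dark | measured by = FRET, CFP and YFP emission | controls = no-enzyme low, enzyme-DMSO high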
SENP8 block-1 – inhibitors of human SENP8 protease; Q96LD8; recombinant SENP8, Nedd8 substrate fluorescence; inhibition, % at 20 µM; 360,000 tested, 0.64% active; AID 602440; in the data active means inhibition mostly above about 40%, no sharp cut-off; inactive means mostly below about 27%
Target sequence (Q96LD8 whole entry, looked up): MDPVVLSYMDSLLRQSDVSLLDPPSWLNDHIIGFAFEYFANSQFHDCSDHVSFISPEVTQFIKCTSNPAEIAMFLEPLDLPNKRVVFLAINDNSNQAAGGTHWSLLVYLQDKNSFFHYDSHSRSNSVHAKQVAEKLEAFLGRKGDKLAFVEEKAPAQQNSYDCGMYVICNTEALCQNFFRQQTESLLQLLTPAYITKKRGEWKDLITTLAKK
SENP6 block – blocks the human protease SENP6 | Recombinant SENP6 catalytic domain, aminoluciferin luminescence | Q9GZR1 | inhibition, % at 10 µM | 330,000 tested, 1.8% active;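 active means inhibition above about 50% at the single tested dose, limit read from the data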;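 further: plate controls were DMSO wells with enzyme for no effect and DMSO wells lacking enzyme for full effect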
SENP8 block-2 – inhibitors of human SENP8 protease | Q96LD8 | inhibition, % at 10 µM | 330,000 tested, 1.2% active | purified SENP8, Z-RLRGG-aminoluciferin cleavage, luminescence; in the data active means inhibition above about 50%
SENP8 confirm – confirmation of human SENP8 protease inhibitors. Recombinant SENP8, Z-RLRGG-aminoluciferin luminescence, 60 min. shares compounds with SENP7 inh. 6,200 tested, 40% active. inhibition, % at 12.5 µM;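 active means mean inhibition across replicates above about 50%, limit read from the data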
SENP6 conf – human SENP6 inhibition, confirmed | shares compounds with SENP7 inh | recombinant SENP6, Z-RLRGG-aminoluciferin luminescence | inhibition, % at 12.5 µM | 6,200 tested, 58% active | AID 488915
SENP7 confirm – human SENP7 inhibition, confirmed. 6,200 tested, 69% active. recombinant SENP7, Z-RLRGG-aminoluciferin luminescence, 40 min. shares compounds with SENP7 inh. AID 488917. inhibition, % at 12.5 µM
Casp3 select – caspase-3 inhibition (SENP selectivity assay) | 6,200 tested, 60% active | inhibition, % at 12.5 µM | shares compounds with SENP7 inh | AID 488918 | purified caspase-3, Z-DEVD-aminoluciferin luminescence, 60 min;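 active means mean inhibition above about 50%, limit read from the data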;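 further: plate controls were enzyme with DMSO for no effect and wells without caspase-3 for full effect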
Target sequence (P42574 28-227 limits assumed): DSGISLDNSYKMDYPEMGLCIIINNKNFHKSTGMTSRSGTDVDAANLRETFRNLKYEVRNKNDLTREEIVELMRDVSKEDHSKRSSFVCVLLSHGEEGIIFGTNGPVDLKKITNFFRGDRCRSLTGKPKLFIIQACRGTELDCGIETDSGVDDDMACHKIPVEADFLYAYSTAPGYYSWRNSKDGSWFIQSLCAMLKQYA
Luc interf – counter-screen for SENP inhibitors: luminescence interference. Pre-incubated SENP8/Z-RLRGG-aminoluciferin, luciferase luminescence interference. inhibition, % at 12.5 µM. 6,200 tested, 39% active. shares compounds with SENP7 inh;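 active means mean inhibition above about 50% when retested at one dose, limit read from the data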;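 further: plate controls were DMSO wells with completed reaction for no effect and substrate without enzyme for full effect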
The depositor's hits bear a star; . = no result shown. Shown are actives, neighbours in structure and some others; about 2.5% of the full set was active somewhere.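 How the source made its calls, unless noted: active means mean inhibition above about 50% in the one-dose retest (limit read from the data); inactive means the rest.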

SMILES	SENP7 inh	SENP1 FRET inh	SENP8 block-1	SENP6 block	SENP8 block-2	SENP8 confirm	SENP6 conf	SENP7 confirm	Casp3 select	Luc interf
Cc1ccccc1C(=O)Nc1ccc(Br)c(C)n1	66*	2	12	59*	43	61*	62*	87*	65*	58*
CC(C)(C)c1cc(NC(=O)Nc2ccccc2)no1	7	1	23	30	13	.	.	.	.	.
CC(C)n1nnc(-c2ccc(OCc3ccccc3F)cc2)n1	90*	1	-1	90*	90*	-8	91*	100*	82*	62*
Cc1ccc(-c2csc(NC(=O)c3ccccc3Cl)c2C(=O)O)cc1	4	3	-8	46	29	.	.	.	.	.
COc1ccc(CN=C(C)c2c(C(F)(F)F)[nH]n(-c3nc4ccccc4s3)c2=O)cc1	91*	0	8	85*	50	17	16	21	50*	54*
O=C(Nc1ccc2c(c1)CCC2)c1cccc(OC(F)F)c1	75*	1	16	79*	68*	61*	68*	91*	55*	69*
O=C(NCCc1ccc(Cl)cc1)c1cc2ccccn2n1	-3	1	18	-15	-2	.	.	.	.	.
Cc1ccc(C(=O)c2cc3ccccc3o2)cc1	56*	2	17	77*	44	32	60*	86*	52*	59*
Cc1cc(C)nc(Nc2nc(-c3ccccc3)cs2)n1	90*	-2	4	74*	82*	0	5	49	-4	-3
O=C(Nc1nnc(-c2ccccc2F)s1)c1cccnc1	36	1	-137	-7	30	.	.	.	.	.
Cc1c(C#N)c(O)n(CCO)c(=O)c1N=Nc1ccc(S(N)(=O)=O)cc1	8	-16	22	6	-2	.	.	.	.	.
O=C(/C=C/c1ccccc1[N+](=O)[O-])Nc1ccccc1	87*	0	3	90*	81*	83*	82*	94*	81*	81*
O=C(Nc1cccc(O)c1)c1noc2c1CCCCC2	95*	3	-7	96*	92*	96*	96*	102*	96*	93*
CCOc1ccc(S(=O)(=O)N2CCC(C(=O)NCc3ccncc3)CC2)cc1	-3	1	3	-17	-3	.	.	.	.	.
CCOC(=O)C1(C)CCCN(C(=O)c2c(-c3ccccc3)noc2C)C1 (centres undefined)	.	0	12	.	.	.	.	.	.	.
CC1(C)CC(=O)C2=C(C1)N(c1cccc(Cl)c1)C(=O)NC2(C(F)(F)F)C(F)(F)F	-2	2	-5	1	-2	.	.	.	.	.
CCNC(=O)C1(C)CCN(C(=O)c2ccccc2F)C1 (centres undefined)	.	1	14	.	.	.	.	.	.	.
N#CC(c1ccc(Cl)cc1)c1cccc(Cl)n1 (centres undefined)	3	0	1	-15	4	.	.	.	.	.
O=C1COc2ccccc2C(c2nc3ccccc3[nH]2)N1Cc1ccccc1 (centres undefined)	.	0	6	.	.	.	.	.	.	.
N#C/C(=C(/O)CSc1ccccn1)c1nc2ccccc2s1	-6	-37	-8	8	6	.	.	.	.	.
Clc1nnc(N/N=C/c2ccccc2)c2ccccc12	90*	2	9	94*	74*	16	39	65*	36	21
Cc1cc(-c2nnc(CCC(=O)NCCc3ccccc3F)o2)no1	-8	0	9	-14	-1	.	.	.	.	.
CN(CC(=O)Nc1cccc(F)c1)CC(=O)N(C)CC(=O)Nc1ccccc1Br	-7	1	3	4	3	.	.	.	.	.
